A short description of series [1]: Permeability across apical to basolateral side in human Caco2 cells. The series is classed as ADME, cell-based. The following applies: Caco-2, read-out: permeability. The method in brief: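 Caco-2 monolayer permeability run with apical compartment at pH 6.0 and basolateral compartment at pH 7.4; reported in 10^-6 cm/s.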
(Passage across Caco-2 layers is used to estimate intestinal permeability.)

Series [2] has as its system Hepatitis C virus. The series can be described thus: Antiviral activity against HCV genotype 1b infected in human HuH7 cells assessed as inhibition of viral RNA replication after 72 hrs by luciferase reporter gene assay. The series is classed as functional, organism-based, Hepacivirus hominis. The following applies: Huh-7, 72 h. The method in brief:
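HCV genotype 1b subgenomic luciferase reporter replicon cells. EC50 taken from inhibition of replicon RNA replication, luciferase read-out, n ≥ 2; method as described in earlier work.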
(Reporter assays use an easily measured gene product as a stand-in for the process of interest.)

Series [3] is described as follows: Solubility of the compound in form of lyophilized, amorphous solid at pH 2 after 24 hrs by shake flask method. The conditions noted are these: buffer. The format is physicochemical. The gist of the method: (§1)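 Lyophilized amorphous solids tested by 24 h shaking flask method; solubility given in µg/ml at pH 2 and at pH 6.8.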
A short description of series [4]: Lipophilicity, log D of the compound at pH 7.4. The format is physicochemical. The conditions noted are these: buffer.
A short description of series [5]: Solubility of the compound in form of lyophilized, amorphous solid at pH 6.8 after 24 hrs by shake flask method. The following applies: buffer. The series is classed as physicochemical. The gist of the method:
as §1

Series [6] deals with Hepatitis C virus. Kind of series: Antiviral activity against HCV genotype 1b expressing HCV genotype 4a NS5B infected in human HuH7-J cells assessed as inhibition of viral RNA replication after 72 hrs by poliovirus internal ribosomal entry site incorporating luciferase reporter gene assay. The format is functional, organism-based, Hepacivirus hominis. The following applies: Huh-7, 72 h. The method in brief: (§2)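 Surrogate assay using chimeric gt1b subgenomic replicons that carry the NS5B polymerase gene from gt2b, 3a, 4a or 5a. Luciferase reporter sits downstream of the poliovirus IRES. EC50 is derived from inhibition of replication read by luciferase.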

Series [7] concerns Hepatitis C virus. The series can be described thus: Antiviral activity against HCV genotype 1b expressing HCV genotype 5a NS5B infected in human HuH7-J cells assessed as inhibition of viral RNA replication after 72 hrs by poliovirus internal ribosomal entry site incorporating luciferase reporter gene assay. The format is functional, organism-based, Hepacivirus hominis. The conditions noted are these: Huh-7, 72 h. The gist of the method:
as §2

Series [8] concerns Hepatitis C virus. The series can be described thus: Antiviral activity against HCV genotype 1b expressing HCV genotype 6a NS5B infected in human HuH7-J cells assessed as inhibition of viral RNA replication after 72 hrs by real-time PCR analysis. The format is functional, organism-based, Hepacivirus hominis. The following applies: Huh-7, 72 h. The gist of the method: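 Surrogate assay using a chimeric gt1b subgenomic replicon carrying the gt6a NS5B polymerase gene. Replicon RNA is quantified by RT-PCR, and EC50 is derived from inhibition of HCV RNA replication.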
On the technique in general: Real-time PCR tracks product formation cycle by cycle.

For series [9], the system named is Hepatitis C virus. The series can be described thus: Antiviral activity against HCV genotype 1b expressing HCV genotype 3a NS5B infected in human HuH7-J cells assessed as inhibition of viral RNA replication after 72 hrs by poliovirus internal ribosomal entry site incorporating luciferase reporter gene assay. The following applies: Huh-7, 72 h. The series is classed as functional, organism-based, Hepacivirus hominis. The method in brief:
as §2

Series [10] concerns Hepatitis C virus. The series can be described thus: Antiviral activity against HCV genotype 1b expressing HCV genotype 2b NS5B infected in human HuH7-J cells assessed as inhibition of viral RNA replication after 72 hrs by poliovirus internal ribosomal entry site incorporating luciferase reporter gene assay. The format is functional, organism-based, Hepacivirus hominis. The conditions noted are these: Huh-7, 72 h. The method in brief:
as §2

For series [11], the system named is Hepatitis C virus. The series can be described thus: Antiviral activity against HCV genotype 1b infected in human HuH7-J cells assessed as inhibition of viral RNA replication after 72 hrs by poliovirus internal ribosomal entry site incorporating luciferase reporter gene assay. The series is classed as functional, organism-based, Hepacivirus hominis. The conditions noted are these: Huh-7, 72 h. The method in brief:
(§3)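 Subgenomic HCV replicons (gt1a or gt1b) carrying a luciferase reporter, with the poliovirus IRES placed upstream of luciferase. EC50 is derived from inhibition of HCV RNA replication read by luciferase signal.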

The test system of series [12] is Hepatitis C virus. Kind of series: Antiviral activity against HCV genotype 1a infected in human HuH7-J cells assessed as inhibition of viral RNA replication after 72 hrs by poliovirus internal ribosomal entry site incorporating luciferase reporter gene assay. The following applies: subtype 1a, Huh-7, 72 h. The format is functional, organism-based, Hepacivirus hominis. The method in brief: as §3

Data on 16 compounds can be found in ChEMBL document CHEMBL3120123, “Molecular dynamics simulations and structure-based rational design lead to allosteric HCV NS5B polymerase thumb pocket 2 inhibitor with picomolar cellular replicon potency” (J Med Chem, 2014).

≈ marks a conversion by molar mass, not a printed value.

A word on the EC50: it is the concentration at which the effect is half-maximal. As for `O=C(Nc1ccccn1)c1cccc(Oc2ccc3c(c2)c(=O)ncn3Cc2c(F)cc(F)cc2F)c1C(F)(F)F`, the Papp A→B in [1] stood at 1.2 ×10⁻⁶ cm/s. Besides, the EC50 with Hepatitis C virus [2] was 6.8 nM.

A word on the thermodynamic solubility: it is solubility found after equilibrating the solid with the medium. By logD is commonly meant the decadic logarithm of the distribution of all forms, ionised or not, between an organic phase and buffer at a given pH. A lower logD goes with a more hydrophilic compound. Regarding `O=c1ncn(Cc2c(F)cc(F)cc2F)c2ccc(Oc3cccc(-c4ccc5[nH]cnc5c4)c3C(F)(F)F)cc12`, the thermodynamic solubility at 24 h in series [3] and in series [5] was less than 0.1 µg/mL each time. Further, the Papp A→B in series [1] was 0.4 ×10⁻⁶ cm/s. Also, the EC50 in the series on Hepatitis C virus [2] turned out to be 0.6 nM. This compound registered a logD in series [4] of 4.7.

In the case of `Cc1ccc(-c2cccc(Oc3ccc4c(c3)c(=O)ncn4Cc3c(F)cc(F)cc3F)c2C(F)(F)F)cn1`, the solubility (thermodynamic) at 24 h in [3] is 180 µg/mL (≈ 332 µM); in series [5], less than 0.1 µg/mL. For the same compound, in the series on Hepatitis C virus [2], the EC50 was determined as 55 nM. In series [4], this compound yielded a pH-dependent lipophilicity (logD) of 4.2.

As to `O=c1ncn(Cc2c(F)cc(F)cc2F)c2ccc(Oc3ccc(-c4ccc5[nH]ccc5c4)cc3)cc12`, the solubility (thermodynamic) at 24 h in series [3] is less than 0.1 µg/mL; in series [5], 0.18 µg/mL (≈ 0.362 µM). Also, in [1], the Papp A→B turned out to be 3.5 ×10⁻⁶ cm/s. Further, in the series on Hepatitis C virus [2], the EC50 was determined as 4.6 nM. The logD in series [4] was found to be 4.4.

As for `O=c1ncn(Cc2c(F)cc(F)cc2F)c2ccc(Oc3ccc(-c4nc5ncccc5o4)cc3)cc12`, the 50% effective concentration (EC50) in the series with Hepatitis C virus [2] is 490 nM.

`Nc1ccc(-c2cccc(Oc3ccc4c(c3)c(=O)ncn4Cc3c(F)cc(F)cc3F)c2C(F)(F)F)cn1`: the solubility (thermodynamic) at 24 h in series [3] is 0.3 µg/mL (≈ 0.553 µM); in series [5] it was less than 0.1 µg/mL. Moreover, the Papp A→B in series [1] amounted to 4.1 ×10⁻⁶ cm/s. The 50% effective concentration (EC50) with Hepatitis C virus [2] was 10 nM. In series [4], this compound yielded a logD of 3.9.

As to `O=c1ncn(Cc2c(F)cc(F)cc2F)c2ccc(Oc3cccc(-c4ccccc4)c3C(F)(F)F)cc12`, in the series on Hepatitis C virus [2], the EC50 came to 450 nM.

With `O=c1ncn(Cc2c(F)cc(F)cc2F)c2ccc(Oc3cccc(-c4ccccn4)c3C(F)(F)F)cc12`, the EC50 with Hepatitis C virus [2] turned out to be 310 nM.

Regarding `NC(=O)c1cccc(Oc2ccc3c(c2)c(=O)ncn3Cc2c(F)cc(F)cc2F)c1C(F)(F)F`, in series [1], the Papp A→B was determined as 1.9 ×10⁻⁶ cm/s. The concentration for a half-maximal effect (EC50) in the series with Hepatitis C virus [2] came out at 180 nM.

As to `O=c1ncn(Cc2c(F)cc(F)cc2F)c2ccc(Oc3cccc(-c4nc5ncccc5o4)c3C(F)(F)F)cc12`, in series [1], the Papp A→B is 3 ×10⁻⁶ cm/s. Moreover, in the series on Hepatitis C virus [2], the EC50 was 3.3 nM.

On to `O=C(Nc1ccccc1)c1cccc(Oc2ccc3c(c2)c(=O)ncn3Cc2c(F)cc(F)cc2F)c1C(F)(F)F`, for which the Papp A→B in series [1] was determined as 0.84 ×10⁻⁶ cm/s. Moreover, the EC50 with Hepatitis C virus [2] worked out at 2.5 nM.

As to `O=c1ncn(Cc2c(F)cc(F)cc2F)c2ccc(Oc3cccc(-c4ccc5cc[nH]c5c4)c3C(F)(F)F)cc12`, the solubility (thermodynamic) at 24 h in [3] and in series [5] was less than 0.1 µg/mL throughout. In addition, in the series with Hepatitis C virus [2], the EC50 turned out to be 10 nM. This compound also displayed a logD in [4] of 5.

In the case of `Cc1cc(-c2cccc(Oc3ccc4c(c3)c(=O)ncn4Cc3c(F)cc(F)cc3F)c2C(F)(F)F)cnc1N`, the solubility (thermodynamic) at 24 h in [3] is 74 µg/mL (≈ 133 µM); in series [5], less than 0.1 µg/mL. The Papp A→B in series [1] is 1.1 ×10⁻⁶ cm/s. Further, in the series on Hepatitis C virus [2], the EC50 came out at 6 nM. Also, the pH-dependent lipophilicity (logD) in series [4] is more than 4.7.

As for `O=C(Nc1cccnc1)c1cccc(Oc2ccc3c(c2)c(=O)ncn3Cc2c(F)cc(F)cc2F)c1C(F)(F)F`, in series [1], the Papp A→B turned out to be 0.26 ×10⁻⁶ cm/s. Moreover, the 50% effective concentration (EC50) with Hepatitis C virus [2] is 5.7 nM.

Regarding `O=c1ncn(Cc2c(F)cc(F)cc2F)c2ccc(Oc3cccc(-c4ccc5[nH]ccc5c4)c3C(F)(F)F)cc12`, the EC50 with Hepatitis C virus [6] came out at 1.1 nM; in the series on Hepatitis C virus [7], 1.3 nM; in the series on Hepatitis C virus [8], 11 nM; in the series on Hepatitis C virus [9] it was 80 nM; in the series with Hepatitis C virus [2], 0.13 nM; in the series with Hepatitis C virus [10] it was 15 nM. The concentration for a half-maximal effect (EC50) is 0.11 nM in the series on Hepatitis C virus [11] and 0.12 nM with Hepatitis C virus [12]. Also, the solubility (thermodynamic) at 24 h in [3] and in series [5] was less than 0.1 µg/mL each time. The Papp A→B in series [1] turned out to be 10.5 ×10⁻⁶ cm/s. The compound further showed a pH-dependent lipophilicity (logD) in [4] of 5.1.

For the compound `O=c1ncn(Cc2c(F)cc(F)cc2F)c2ccc(Oc3ccccc3C(F)(F)F)cc12`, the Papp A→B in series [1] is 9.2 ×10⁻⁶ cm/s.
